In series [1] the target is Histone deacetylase 5 (Homo sapiens) (UniProt Q9UQL6). In words: Inhibition of human recombinant HDAC5 using fluorogenic trifluoroacetyl lysine as substrate at 10 uM by fluorescence method. The method, boiled down: (§1)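 Selectivity profile across HDAC isoforms 1–11 at a single concentration of 10 μM, run in duplicate.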
Series [2] concerns the target T1, Histone deacetylase 1 (Homo sapiens, UniProt Q13547). In words: Inhibition of human recombinant HDAC1 using ZMAL (Z-(Ac)Lys-AMC fluorogenic substrate incubated for 90 mins by fluorescence method.
Series [3] relates to N9. Briefly: Immunomodulatory activity in mouse N9 cells assessed as reduction in LPS-induced iNOS expression at 5 to 25 uM incubated for 24 hrs by Western blot analysis. The series is classed as functional, cell-based. In short, it runs like this: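 N9 mouse microglial cells stimulated with LPS (100 ng/mL) and treated at 5 and 25 μM. iNOS and MRC1 levels were read by Western blot with GAPDH as loading control. Densitometry is expressed as percentage of LPS-only cells, as mean ± SE of three independent experiments.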
(A western blot detects proteins with antibodies after separation by electrophoresis.)

Series [4] deals with T1, Histone deacetylase 1. In words: Inhibition of human recombinant HDAC1 using fluorogenic peptide p53 residues 379-382 (RHKK(Ac)AMC) as residues at 10 uM by fluorescence method. In short, it runs like this:
as §1

For series [5], the target named is T2, Polyamine deacetylase HDAC10 (Homo sapiens) (UniProt Q969S8).
T2 sequence (whole entry): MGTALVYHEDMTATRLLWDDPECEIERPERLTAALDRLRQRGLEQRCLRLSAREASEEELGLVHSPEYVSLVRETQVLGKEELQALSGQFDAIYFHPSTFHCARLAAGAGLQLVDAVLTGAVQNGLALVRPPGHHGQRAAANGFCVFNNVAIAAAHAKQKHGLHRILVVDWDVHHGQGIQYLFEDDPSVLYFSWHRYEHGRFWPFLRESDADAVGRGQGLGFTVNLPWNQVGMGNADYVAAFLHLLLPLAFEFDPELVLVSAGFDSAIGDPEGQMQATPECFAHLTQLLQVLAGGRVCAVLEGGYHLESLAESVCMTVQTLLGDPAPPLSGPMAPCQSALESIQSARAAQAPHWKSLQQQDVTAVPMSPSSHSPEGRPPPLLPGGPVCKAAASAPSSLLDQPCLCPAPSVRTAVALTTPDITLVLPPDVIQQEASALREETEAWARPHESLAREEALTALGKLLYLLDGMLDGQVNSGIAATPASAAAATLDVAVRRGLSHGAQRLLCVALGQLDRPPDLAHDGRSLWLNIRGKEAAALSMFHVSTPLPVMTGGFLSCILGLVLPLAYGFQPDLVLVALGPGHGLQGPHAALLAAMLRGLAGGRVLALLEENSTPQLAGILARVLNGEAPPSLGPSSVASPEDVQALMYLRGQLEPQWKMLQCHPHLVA
In words: Inhibition of human recombinant HDAC10 using fluorogenic peptide p53 residues 379-382 (RHKK(Ac)AMC) as residues at 10 uM by fluorescence method. In short, it runs like this: as §1

For series [6], the target named is Histone deacetylase 2 (Homo sapiens) (UniProt Q92769). In words: Inhibition of human recombinant HDAC2 using fluorogenic peptide p53 residues 379-382 (RHKK(Ac)AMC) as residues at 10 uM mins by fluorescence method. In short, it runs like this:
as §1

Series [7] has as its target T3, Protein deacetylase HDAC6 (Homo sapiens, UniProt Q9UBN7).
T3 sequence (Q9UBN7 whole entry): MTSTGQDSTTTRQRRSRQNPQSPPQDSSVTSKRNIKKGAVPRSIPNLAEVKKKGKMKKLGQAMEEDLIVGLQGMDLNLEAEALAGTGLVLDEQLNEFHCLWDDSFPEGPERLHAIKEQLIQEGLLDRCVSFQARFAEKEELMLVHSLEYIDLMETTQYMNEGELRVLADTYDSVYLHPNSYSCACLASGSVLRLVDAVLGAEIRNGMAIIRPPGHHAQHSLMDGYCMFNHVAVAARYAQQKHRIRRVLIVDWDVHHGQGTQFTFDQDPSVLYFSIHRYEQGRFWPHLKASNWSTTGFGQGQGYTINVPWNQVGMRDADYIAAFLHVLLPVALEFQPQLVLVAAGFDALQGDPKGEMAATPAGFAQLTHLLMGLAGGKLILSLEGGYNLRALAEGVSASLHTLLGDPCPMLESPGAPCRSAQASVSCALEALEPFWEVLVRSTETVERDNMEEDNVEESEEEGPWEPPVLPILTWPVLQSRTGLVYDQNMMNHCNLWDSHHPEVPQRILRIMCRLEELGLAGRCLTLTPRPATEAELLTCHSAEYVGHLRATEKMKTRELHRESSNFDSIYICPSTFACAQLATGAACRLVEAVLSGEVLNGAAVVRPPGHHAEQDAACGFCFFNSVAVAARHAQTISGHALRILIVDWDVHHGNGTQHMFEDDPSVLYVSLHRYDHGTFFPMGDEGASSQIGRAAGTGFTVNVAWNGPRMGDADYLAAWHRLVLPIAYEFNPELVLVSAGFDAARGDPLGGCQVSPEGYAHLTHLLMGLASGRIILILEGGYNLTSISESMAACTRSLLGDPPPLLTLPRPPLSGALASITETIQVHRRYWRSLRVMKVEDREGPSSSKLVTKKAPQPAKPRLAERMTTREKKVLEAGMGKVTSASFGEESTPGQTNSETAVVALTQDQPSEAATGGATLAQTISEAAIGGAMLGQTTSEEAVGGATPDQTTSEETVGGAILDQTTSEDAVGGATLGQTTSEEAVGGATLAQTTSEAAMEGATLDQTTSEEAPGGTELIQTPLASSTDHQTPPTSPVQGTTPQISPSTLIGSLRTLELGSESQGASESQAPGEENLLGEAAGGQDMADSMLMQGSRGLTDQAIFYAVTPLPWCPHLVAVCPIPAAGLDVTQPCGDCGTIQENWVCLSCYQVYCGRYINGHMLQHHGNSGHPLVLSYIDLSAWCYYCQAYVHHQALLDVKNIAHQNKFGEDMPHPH
In words: Inhibition of human recombinant HDAC6 using ZMAL (Z-(Ac)Lys-AMC fluorogenic substrate incubated for 90 mins by fluorescence method.

Series [8] has as its target Histone deacetylase 4 (Homo sapiens) (UniProt P56524). In words: Inhibition of human recombinant HDAC4 using fluorogenic trifluoroacetyl lysine as substrate at 10 uM by fluorescence method. In short, it runs like this:
as §1

The species named for series [9] is Rattus norvegicus. In words: Neuroprotective activity against low serum/K+ deprivation-induced toxicity in rat CGN cells assessed as increase in cell viability at 5 to 25 uM pre-treated for 6 hrs followed by 24 hrs co-treatment with serum/K+ starvation and measured after 24 hrs by MTT assay. In kind it is functional, cell-based. The method, boiled down: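 Primary rat cerebellar granule neurons were pretreated for 6 h, then cotreated for 24 h under low-serum and K+ deprivation to induce death. Viability was compared with control and deprivation-only conditions, with tacrine as reference compound.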

Series [10] can be described thus: Permeability of the compound at pH 7.4 PBS buffer at 100 uM measured upto 6 hrs by PAMPA-BBB assay. (In general: The PAMPA barrier holds no transporters, so it reflects passive diffusion.)
For series [11], the target named is Histone deacetylase 3 (Homo sapiens) (UniProt O15379). Briefly: Inhibition of human recombinant HDAC3 using fluorogenic peptide p53 residues 379-382 (RHKK(Ac)AMC) as residues at 10 uM by fluorescence method. The method, boiled down: as §1
Sequence of Histone deacetylase 3 (Homo sapiens) (O15379 whole entry, the tested form may be a part): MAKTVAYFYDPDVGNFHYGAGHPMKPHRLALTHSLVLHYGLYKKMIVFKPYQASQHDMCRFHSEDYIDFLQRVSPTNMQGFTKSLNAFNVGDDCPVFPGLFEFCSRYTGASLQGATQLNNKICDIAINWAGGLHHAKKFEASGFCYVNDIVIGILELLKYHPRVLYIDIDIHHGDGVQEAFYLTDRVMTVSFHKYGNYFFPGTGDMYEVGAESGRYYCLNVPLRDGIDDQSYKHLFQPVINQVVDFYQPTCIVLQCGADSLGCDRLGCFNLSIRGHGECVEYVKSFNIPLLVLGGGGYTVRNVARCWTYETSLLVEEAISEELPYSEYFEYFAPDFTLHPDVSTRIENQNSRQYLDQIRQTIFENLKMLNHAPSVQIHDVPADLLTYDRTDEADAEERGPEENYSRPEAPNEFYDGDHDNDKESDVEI

Active and inactive are the calls of the source. The calls are words filed in the database; no cut-off is given here.

T1 sequence (Q13547 whole entry): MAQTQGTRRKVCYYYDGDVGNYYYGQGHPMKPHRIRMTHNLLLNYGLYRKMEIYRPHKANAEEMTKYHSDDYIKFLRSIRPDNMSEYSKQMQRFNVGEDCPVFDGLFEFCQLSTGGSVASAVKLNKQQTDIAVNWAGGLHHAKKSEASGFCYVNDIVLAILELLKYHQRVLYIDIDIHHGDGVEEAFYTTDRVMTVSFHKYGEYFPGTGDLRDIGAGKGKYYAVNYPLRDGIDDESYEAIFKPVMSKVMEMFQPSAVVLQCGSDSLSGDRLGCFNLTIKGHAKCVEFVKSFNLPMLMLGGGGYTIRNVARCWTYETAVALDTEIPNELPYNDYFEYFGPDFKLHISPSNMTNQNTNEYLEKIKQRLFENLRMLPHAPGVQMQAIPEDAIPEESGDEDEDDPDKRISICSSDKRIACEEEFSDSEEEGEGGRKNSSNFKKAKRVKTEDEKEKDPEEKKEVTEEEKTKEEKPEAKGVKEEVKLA
Sequence of Histone deacetylase 2 (Homo sapiens) (Q92769 whole entry, the tested form may be a part): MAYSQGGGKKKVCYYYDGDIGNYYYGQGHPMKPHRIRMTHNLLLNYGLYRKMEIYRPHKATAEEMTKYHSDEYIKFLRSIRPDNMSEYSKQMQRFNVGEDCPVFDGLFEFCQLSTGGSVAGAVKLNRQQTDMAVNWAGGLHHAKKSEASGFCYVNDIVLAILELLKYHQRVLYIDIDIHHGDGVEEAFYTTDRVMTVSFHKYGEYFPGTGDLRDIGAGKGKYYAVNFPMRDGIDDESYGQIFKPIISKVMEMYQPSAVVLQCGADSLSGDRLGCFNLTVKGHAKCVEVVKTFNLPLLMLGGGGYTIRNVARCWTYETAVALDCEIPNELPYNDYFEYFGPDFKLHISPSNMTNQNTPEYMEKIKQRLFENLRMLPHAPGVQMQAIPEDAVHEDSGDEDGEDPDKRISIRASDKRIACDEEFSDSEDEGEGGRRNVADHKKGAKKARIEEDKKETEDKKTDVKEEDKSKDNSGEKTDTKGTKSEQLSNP
Sequence of Histone deacetylase 4 (Homo sapiens) (P56524 whole entry): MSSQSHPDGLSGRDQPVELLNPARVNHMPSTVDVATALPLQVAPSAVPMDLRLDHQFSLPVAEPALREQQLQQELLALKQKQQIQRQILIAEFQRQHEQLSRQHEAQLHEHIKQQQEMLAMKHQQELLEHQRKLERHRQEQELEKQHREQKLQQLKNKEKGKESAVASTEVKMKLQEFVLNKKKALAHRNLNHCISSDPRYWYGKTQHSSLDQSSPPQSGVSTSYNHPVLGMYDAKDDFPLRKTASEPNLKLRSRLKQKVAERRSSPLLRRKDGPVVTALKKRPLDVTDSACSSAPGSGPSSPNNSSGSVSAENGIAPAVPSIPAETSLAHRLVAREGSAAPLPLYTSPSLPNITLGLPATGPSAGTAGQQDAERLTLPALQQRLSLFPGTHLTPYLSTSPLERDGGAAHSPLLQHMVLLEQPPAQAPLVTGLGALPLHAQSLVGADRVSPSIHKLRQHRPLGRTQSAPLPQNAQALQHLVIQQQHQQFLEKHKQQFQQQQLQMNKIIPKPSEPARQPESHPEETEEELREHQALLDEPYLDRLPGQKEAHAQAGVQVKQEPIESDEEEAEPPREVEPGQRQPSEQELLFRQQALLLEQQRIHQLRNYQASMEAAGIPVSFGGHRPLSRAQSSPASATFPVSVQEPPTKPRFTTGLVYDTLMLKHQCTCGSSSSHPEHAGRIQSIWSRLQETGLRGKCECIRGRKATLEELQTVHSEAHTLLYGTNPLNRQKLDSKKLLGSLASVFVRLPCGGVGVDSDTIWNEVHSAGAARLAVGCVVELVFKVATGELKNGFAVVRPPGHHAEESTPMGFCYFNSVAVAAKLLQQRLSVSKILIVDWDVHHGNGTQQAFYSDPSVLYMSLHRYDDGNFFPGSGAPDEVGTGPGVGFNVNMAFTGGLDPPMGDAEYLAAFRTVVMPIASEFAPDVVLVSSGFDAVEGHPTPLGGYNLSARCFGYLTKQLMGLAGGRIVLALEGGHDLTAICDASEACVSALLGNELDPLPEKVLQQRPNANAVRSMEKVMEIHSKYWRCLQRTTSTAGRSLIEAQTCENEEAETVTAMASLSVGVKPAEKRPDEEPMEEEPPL
Sequence of Histone deacetylase 5 (Homo sapiens) (Q9UQL6 whole entry, canonical isoform): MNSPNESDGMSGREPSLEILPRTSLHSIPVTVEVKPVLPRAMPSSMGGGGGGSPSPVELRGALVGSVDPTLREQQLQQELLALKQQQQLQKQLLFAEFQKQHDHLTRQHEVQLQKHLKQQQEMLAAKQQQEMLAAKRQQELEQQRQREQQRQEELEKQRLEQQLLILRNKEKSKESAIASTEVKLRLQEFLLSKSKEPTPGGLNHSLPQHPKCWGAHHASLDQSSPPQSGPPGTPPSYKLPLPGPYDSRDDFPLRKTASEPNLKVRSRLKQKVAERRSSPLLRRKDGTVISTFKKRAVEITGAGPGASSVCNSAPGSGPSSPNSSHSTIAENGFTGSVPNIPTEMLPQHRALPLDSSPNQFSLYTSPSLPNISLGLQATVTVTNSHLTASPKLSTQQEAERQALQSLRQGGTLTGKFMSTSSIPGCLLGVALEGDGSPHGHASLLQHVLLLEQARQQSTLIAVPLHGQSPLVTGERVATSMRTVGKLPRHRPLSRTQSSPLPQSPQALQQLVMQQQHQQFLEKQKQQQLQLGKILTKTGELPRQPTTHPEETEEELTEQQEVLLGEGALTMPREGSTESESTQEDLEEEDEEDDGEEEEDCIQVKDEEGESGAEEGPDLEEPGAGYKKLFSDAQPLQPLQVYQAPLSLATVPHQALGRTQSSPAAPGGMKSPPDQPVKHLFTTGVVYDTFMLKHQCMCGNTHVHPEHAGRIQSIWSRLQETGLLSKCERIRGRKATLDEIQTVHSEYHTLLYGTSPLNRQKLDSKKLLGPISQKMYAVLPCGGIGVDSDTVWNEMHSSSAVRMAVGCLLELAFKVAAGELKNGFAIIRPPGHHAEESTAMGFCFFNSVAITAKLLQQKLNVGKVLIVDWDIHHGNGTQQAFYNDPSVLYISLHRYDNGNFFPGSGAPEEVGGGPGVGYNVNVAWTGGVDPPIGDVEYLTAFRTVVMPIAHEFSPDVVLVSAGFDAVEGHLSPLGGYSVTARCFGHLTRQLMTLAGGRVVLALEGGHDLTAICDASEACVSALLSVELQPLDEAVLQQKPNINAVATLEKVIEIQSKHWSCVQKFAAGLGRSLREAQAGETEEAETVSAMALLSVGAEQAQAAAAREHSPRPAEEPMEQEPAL

For orientation: IC50 means the concentration that inhibits the measured activity by half. As usually defined, the Papp is the rate of passage across a membrane or cell layer, normalised by area and donor concentration. Read a high Papp as ready permeation. `COc1cccc(CCCCCCCC(=O)NO)c1`: the inhibition result in [1], in [5], in series [6], in [8] and in [11] was “inactive” each time. The IC50 stood at 316 nM in [2] and 190 nM in series [7]. In series [3], the result was Active. Moreover, in series [4], the inhibition result is “Active”. Moreover, the result in series [9] was inactive. The apparent permeability (Papp) at 6 h, 100 µM in [10] was determined as 13.4 ×10⁻⁶ cm/s.
Turning to `COC(=O)c1c(CCCCCCCC(=O)NO)cccc1OC`, the inhibition entry in series [1], in [5], in series [6], in series [8] and in [11] was “inactive” in each case. Moreover, the IC50 was determined as 775 nM in series [2] and 215 nM in series [7]. Besides, the result in [3] was Active. In series [4], the inhibition result was “Active”. Moreover, the result in [9] was inactive. The Papp at 6 h, 100 µM in [10] worked out at 10.2 ×10⁻⁶ cm/s.

(Values after ChEMBL document CHEMBL4433221, “Novel Sustainable-by-Design HDAC Inhibitors for the Treatment of Alzheimer's Disease” (ACS Med Chem Lett, 2019).)
